The source of these data is ChEMBL document CHEMBL3120099, “Novel S1P(1) receptor agonists--part 2: from bicyclo[3.1.0]hexane-fused thiophenes to isobutyl substituted thiophenes” (J Med Chem, 2014).

Data set [1] has as its target Sphingosine 1-phosphate receptor 3 (Homo sapiens, UniProt Q99500). The data set is described as follows: Agonist activity at human recombinant S1P3 receptor expressed in CHO cells assessed as membrane-bound 35S-GTPgammaS incubated 30 mins prior to substrate addition measured after 1 hr by topcount scintillation counting analysis. The class given is functional, cell-based.

The target of data set [2] is Sphingosine 1-phosphate receptor 1 (Homo sapiens, UniProt P21453). The data set is described as follows: Agonist activity at human recombinant S1P1 receptor expressed in CHO cells assessed as membrane-bound 35S-GTPgammaS incubated 30 mins prior to substrate addition measured after 1 hr by topcount scintillation counting analysis. The class given is functional, cell-based.
Chain of Sphingosine 1-phosphate receptor 1 (P21453 whole entry): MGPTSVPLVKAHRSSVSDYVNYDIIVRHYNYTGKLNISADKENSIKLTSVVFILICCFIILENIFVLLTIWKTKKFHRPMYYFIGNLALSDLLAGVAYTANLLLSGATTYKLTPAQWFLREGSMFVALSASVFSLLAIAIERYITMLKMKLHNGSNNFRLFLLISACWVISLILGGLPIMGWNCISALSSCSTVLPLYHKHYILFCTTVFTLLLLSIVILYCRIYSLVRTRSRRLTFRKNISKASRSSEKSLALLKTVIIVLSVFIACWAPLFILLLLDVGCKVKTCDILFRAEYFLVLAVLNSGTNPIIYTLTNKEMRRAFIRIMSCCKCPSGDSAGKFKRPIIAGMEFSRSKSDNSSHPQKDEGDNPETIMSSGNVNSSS

Data set [3] concerns Rattus norvegicus. The data set is described as follows: Lymphopenic activity in Wistar rat assessed as reduction in blood lymphocyte count at 10 mg/kg, po after 24 hrs. The class given is functional. Put shortly:
(§1)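 Normotensive male Wistar rats given 1–10 mg/kg by gavage in 5% DMSO/7.5% succinylated gelatin. Blood taken before and 3, 6 and 24 h after dosing, with later times for some compounds. Lymphocytes counted by hematology analyzer. % LC change calculated per animal relative to the predose value (=100%). Mean ± SEM.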

In data set [4] the test system is Rattus norvegicus. The data set is described as follows: Lymphopenic activity in Wistar rat assessed as reduction in blood lymphocyte count at 10 mg/kg, po after 6 hrs. The class given is functional. Also on record: scale not given: the % may be the effect or the level left. Put shortly: as §1
Data set [5] relates to Rattus norvegicus. The data set is described as follows: Lymphopenic activity in Wistar rat assessed as reduction in blood lymphocyte count at 10 mg/kg, po after 3 hrs. The class given is functional. Also on record: scale not given: the % may be the effect or the level left. Put shortly: as §1
The species named for data set [6] is Homo sapiens. The experiment in a line: Selectivity ratio of EC50 for human recombinant S1P3 receptor to EC50 for human recombinant S1P1 receptor. Summed up: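 GDP was 1 μM for S1P1 and 3 μM for S1P3. Compounds (up to 10 μM) were preincubated 30 min at rt, then incubated 1 h at rt. Bound label was counted after filtration. 10 μM S1P defined maximum. EC50s are geometric means of ≥3 independent duplicate runs.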

A short description of data set [7]: Plasma concentration in Wistar rat at 10 mg/kg, po after 24 hrs. The class given is ADME, organism-based. Details: dose 10 mg/kg, route oral.
A short description of data set [8]: Plasma concentration in Wistar rat at 10 mg/kg, po after 6 hrs. Also on record: dose 10 mg/kg, route oral. The class given is ADME, organism-based.
Data set [9] can be described thus: Plasma concentration in Wistar rat at 10 mg/kg, po after 3 hrs. It counts as ADME, organism-based. Details: dose 10 mg/kg, route oral.

Chain of Sphingosine 1-phosphate receptor 3 (Q99500 whole entry): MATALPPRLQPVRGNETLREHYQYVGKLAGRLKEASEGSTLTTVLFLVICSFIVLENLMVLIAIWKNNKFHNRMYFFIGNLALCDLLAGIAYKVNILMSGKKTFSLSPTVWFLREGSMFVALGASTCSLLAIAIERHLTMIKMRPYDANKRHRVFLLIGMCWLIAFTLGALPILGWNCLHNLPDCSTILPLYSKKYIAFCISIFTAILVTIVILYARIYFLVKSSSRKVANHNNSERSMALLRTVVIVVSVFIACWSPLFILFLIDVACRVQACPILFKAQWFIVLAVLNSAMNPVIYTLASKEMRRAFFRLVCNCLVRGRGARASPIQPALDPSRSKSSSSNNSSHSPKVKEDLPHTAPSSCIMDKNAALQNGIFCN

What is called EC50 is the concentration at which the effect is half-maximal. As for `Cc1cc(CCC(=O)c2sc(C)c3c2CCC(C)(C)C3)cc(C)c1O`, the values for the EC50 in data set [1] and in data set [2] were above 10000 nM and 21 nM, respectively.
As for `Cc1cc(-c2noc(-c3sc(C)c(CC(C)C)c3C)n2)cc(C)c1OCC(O)CNC(=O)CO` (racemic), the “% change in blood lymphocyte count from predose” value (“% change” for short) in [3] is -93%. Further, the results for the Activity in [4] and in [5] were -86% and -78%, respectively. Besides, the EC50 was 74 nM in data set [1] and 0.5 nM in data set [2].
Consider `CCc1cc(CCC(=O)c2sc(OC)c3c2CCC(C)(C)C3)cc(C)c1OCC(O)CNC(=O)CO` (racemic), for which the EC50 in [1] was found to be 3910 nM; in [2], 1.3 nM.
The corresponding values for `CCc1cc(-c2noc(-c3sc(CC)c4c3CCC(CC)(CC)C4)n2)cc(C)c1OC[C@@H](O)CNC(=O)CO` are 1.2 nM and 6 nM.
The matching figures for `Cc1cc(CCC(=O)c2sc(C)c(CC(C)C)c2C)cc(C)c1OCC(O)CNC(=O)CO` (racemic): 5270 nM and 2.7 nM.
On to `Cc1cc(-c2noc(-c3cc(CC(C)C)c(C)s3)n2)cc(C)c1OCC(O)CNC(=O)CO` (racemic), for which the “% change” value in [3] is -91%. The Activity in data set [4] is -78%; in data set [5] it was -77%. For the same compound, the EC50 was found to be 236 nM in data set [1] and 1.5 nM in data set [2].
Consider `CCc1cc(-c2noc(-c3sc(CC)c4c3CCC3(CC3)C4)n2)cc(C)c1OC[C@@H](O)CNC(=O)CO`, for which the EC50 in data set [1] was 24 nM; in data set [2] it was 1.1 nM.
The corresponding values for `Cc1cc(CCC(=O)c2sc(C)c3c2CCC(C)(C)C3)cc(C)c1OCCCNCCO` are above 10000 nM and 48 nM.
The corresponding values for `CCc1sc(C(=O)CCc2cc(C)c(OC[C@@H](O)CO)c(C)c2)c2c1CC1(CC2)CC1` are 819 nM and 1.1 nM.
On to `CCc1cc(-c2noc(-c3sc(CC)c4c3CCCC4)n2)cc(C)c1OC[C@@H](O)CNC(=O)CO`, for which the EC50 in [1] was 172 nM; in data set [2], 0.9 nM.
Take `Cc1cc(CCC(=O)c2sc(C)c3c2CCC(C)(C)C3)cc(C)c1OCC(O)CNCCO` (racemic): the EC50 in data set [1] is above 10000 nM; in data set [2] it was 14 nM.
On to `Cc1cc(CCC(=O)c2sc(C)c3c2CCC(C)(C)C3)cc(C)c1OC[C@@H](O)CO`, for which the Ratio EC50 in data set [6] turned out to be 100. The values for the EC50 in [1] and in data set [2] were 1400 nM and 2.6 nM, respectively.
Regarding `Cc1cc(CCC(=O)c2sc(C)c3c2CCC(C)(C)C3)cc(C)c1CCC(=O)O`, the EC50 in data set [1] is above 10000 nM; in data set [2], 21 nM.
As for `CCc1sc(C(=O)CCc2cc(C)c(OCC(O)CO)c(C)c2)c2c1C[C@@](C)(O)CC2` (mixture of isomers), the EC50 was above 10000 nM in [1] and 79 nM in data set [2].
With `CCc1sc(C(=O)CCc2cc(C)c(OC[C@@H](O)CO)c(C)c2)c2c1CCCC2`, the 50% effective concentration (EC50) in data set [1] is 3830 nM; in [2], 20 nM.
The corresponding values for `CCc1sc(C(=O)CCc2cc(C)c(OC[C@@H](O)CO)c(C)c2)c2c1CC(CC)(CC)CC2` are 25 nM and 0.4 nM.
The matching figures for `CCc1sc(C(=O)CCc2cc(C)c(OCC(O)CO)c(C)c2)c2c1C[C@@H](O)CC2` (mixture of isomers): above 10000 nM and 860 nM.
The corresponding values for `CCCc1sc(C(=O)CCc2cc(C)c(OC[C@@H](O)CNC(=O)CO)c(CC)c2)c2c1CC(C)(C)CC2` are 25 nM and 1.3 nM.
Take `Cc1cc(CCC(=O)c2sc(C)c3c2CCC(C)(C)C3)cc(C)c1OCC(O)CN` (racemic): the results for the EC50 in data set [1] and in data set [2] were above 10000 nM and 7 nM, respectively.
The corresponding values for `CCc1cc(-c2noc(-c3sc(OC)c4c3CCC(C)(C)C4)n2)cc(C)c1OC[C@@H](O)CNC(=O)CO` are 83 nM and 1.8 nM.
The corresponding values for `CCc1cc(CCC(=O)c2sc(C(F)(F)F)c3c2CCC(C)(C)C3)cc(C)c1OCC(O)CNC(=O)CO` (racemic) are 242 nM and 1.3 nM.
The matching figures for `CCCc1sc(-c2nc(-c3cc(C)c(OC[C@@H](O)CNC(=O)CO)c(CC)c3)no2)c2c1CC(C)(C)CC2`: 11 nM and 20 nM.
`Cc1cc(CCC(=O)c2sc(C)c3c2CCC(C)(C)C3)cc(C)c1OCC(O)CNC(=O)CO` (racemic): the EC50 is 392 nM in data set [1] and 0.5 nM in data set [2].
As for `CCc1sc(C(=O)CCc2cc(C)c(OC[C@@H](O)CO)c(C)c2)c2c1CC1(CCCC1)CC2`, the results for the EC50 in [1] and in [2] were 62 nM and 0.4 nM, respectively.
For the compound `CCc1cc(-c2noc(-c3sc(C)c4c3CCC(C)(C)C4)n2)cc(C)c1OCC(O)CNC(=O)CO` (racemic), the EC50 in data set [1] was 122 nM; in data set [2], 1.5 nM.
The corresponding values for `CCc1sc(C(=O)CCc2cc(C)c(OCC(O)CO)c(C)c2)c2c1C[C@@H](N(C)C)CC2` (mixture of isomers) are above 10000 nM and 1600 nM.
For the compound `Cc1cc(CCC(=O)c2ccc(CC(C)C)s2)cc(C)c1OCC(O)CNC(=O)CO` (racemic), the EC50 in [1] is 590 nM; in data set [2] it was 7.7 nM.
Turning to `Cc1cc(CCC(=O)c2sc(C)c3c2CCC(C)(C)C3)cc(C)c1OCCNCCO`, the EC50 in data set [1] is above 10000 nM; in data set [2], 11 nM.
With `CCc1sc(C(=O)CCc2cc(C)c(OCC(O)CO)c(C)c2)c2c1CC(C)CC2` (mixture of isomers), the results for the EC50 in [1] and in data set [2] were 599 nM and 1.6 nM, respectively.
The matching figures for `Cc1cc(CCC(=O)c2sc(C)c3c2CCC(C)(C)C3)cc(C)c1OCC(O)CN1CC(C(=O)O)C1` (racemic): 1760 nM and 4.3 nM.
As to `CCc1cc(-c2noc(-c3scc4c3CCC(C)(C)C4)n2)cc(C)c1OCC(O)CNC(=O)CO` (racemic), the Ratio EC50 in data set [6] is 100. The values for the 50% effective concentration (EC50) in data set [1] and in [2] were 314 nM and 1.7 nM, respectively.
Consider `CCc1cc(CCC(=O)c2sc(C)c3c2CCC(C)(C)C3)cc(C)c1OCC(O)CNC(=O)CO` (racemic), for which the EC50 in data set [1] amounted to 4420 nM; in [2] it was 1.2 nM.
Turning to `CCCc1ccc(-c2nc(-c3cc(C)c(OCC(O)CNC(=O)CO)c(C)c3)no2)s1` (racemic), in data set [3], the “% change” value was 31%. For the same compound, the figures for the Activity in data set [4] and in data set [5] were -59% and -65%, respectively. For the same compound, the EC50 in [1] was determined as 1150 nM; in [2] it was 0.9 nM.
With `CCc1sc(C(=O)CCc2cc(C)c(OC[C@@H](O)CO)c(C)c2)c2c1CC(C)(C)CC2`, the EC50 was determined as 126 nM in data set [1] and 0.4 nM in [2].
The corresponding values for `CCc1cc(-c2noc(-c3sc(CC)c4c3CCC3(CCCC3)C4)n2)cc(C)c1OC[C@@H](O)CNC(=O)CO` are 11 nM and 4.7 nM.
As for `Cc1cc(CCC(=O)c2sc(C)c3c2CCC(C)(C)C3)cc(C)c1OC[C@H](O)CO`, the Ratio EC50 in data set [6] stood at 100. Moreover, the EC50 in data set [1] was 1100 nM; in [2], 3.4 nM.
In the case of `Cc1cc(CCC(=O)c2sc(C)c3c2CCC(C)(C)C3)cc(C)c1OCCN`, the EC50 in [1] worked out at 8560 nM; in data set [2] it was 6.1 nM.
In the case of `CCc1c(-c2nc(-c3cc(C)c(OCC(O)CNC(=O)CO)c(C)c3)no2)sc(C)c1CC(C)C` (racemic), the “% change” value in data set [3] is given as -25%. The Activity in data set [4] was -40%; in data set [5], -30%. The EC50 in [1] came to 172 nM; in data set [2], 6.6 nM.
For the compound `CCc1ccc(-c2nc(-c3cc(C)c(OC[C@@H](O)CNC(=O)CO)c(C)c3)no2)s1`, the “% change” value in data set [3] is given as 12%. Further, the results for the Activity in data set [4] and in [5] were -77% and -73%, respectively.
In turn, `CCc1ccc(-c2nc(-c3cc(C)c(OCC(O)CNC(=O)CO)c(C)c3)no2)s1` (racemic) came in with a concentration at 24 h in data set [7] below 2 ng/mL. In addition, the concentration at 6 h in [8] came out at 190 ng/mL. In data set [9], the concentration at 3 h is 490 ng/mL. The values for the EC50 in data set [1] and in data set [2] were 1860 nM and 4.3 nM, respectively.
On to `CCc1cc(CCC(=O)c2scc3c2CCC(C)(C)C3)cc(C)c1OC[C@@H](O)CNC(=O)CO`, for which the Ratio EC50 in data set [6] came out at 100. Moreover, the values for the EC50 in data set [1] and in data set [2] were 5270 nM and 4.8 nM, respectively.
On to `Cc1cc(CCC(=O)c2sc(C)c3c2CCC(C)(C)C3)cc(C)c1OCC(O)CNCCC(=O)O` (racemic), for which the results for the EC50 in data set [1] and in [2] were 569 nM and 1.2 nM, respectively.
Regarding `CCCCc1ccc(-c2nc(-c3cc(C)c(OCC(O)CNC(=O)CO)c(C)c3)no2)s1` (racemic), the “% change” value in [3] is given as 18%. The values for the Activity in data set [4] and in data set [5] were -52% and -66%, respectively. In addition, the EC50 turned out to be 1250 nM in [1] and 4.7 nM in data set [2].
Take `Cc1cc(CCC(=O)c2sc(C)c3c2CCC(C)(C)C3)cc(C)c1OCCCO`: the results for the EC50 in data set [1] and in data set [2] were 4450 nM and 71 nM, respectively.
The matching figures for `Cc1cc(CCC(=O)c2sc(C)c3c2CCC(C)(C)C3)cc(C)c1OCCO`: 4450 nM and 19 nM.
